This is an account of results in ChEMBL document CHEMBL1131203, “Second generation "peptoid" CCK-B receptor antagonists: identification and development of N-(adamantyloxycarbonyl)-alpha-methyl-(R)-tryptophan derivative (CI-1015) with an improved pharmacokinetic profile” (J Med Chem, 1998).

For data set [1], the system named is Mus musculus. In words: Concentration in forebrain after intravenous injection evaluated after 5 min. at a dose of 10 mg/kg. Type of data set: functional. The essentials:
(§1)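 Ex vivo binding: mice were dosed iv with compound or vehicle, given either as saline or as 10% EtOH–60% propylene glycol–30% saline. Forebrains were taken at 5, 10 or 20 min, homogenized in HEPES buffer with bacitracin at pH 7.2, and incubated with 50 pM [125I]BH-CCK8s for 2 h at 22 °C. After filtration, bound radioligand was gamma-counted and read against calibration curves prepared in vehicle tissue. Detection limit was about 1 pmol/forebrain. n = 3–13.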

The nature of data set [2]: Pharmacokinetic parameter AUC was evaluated in Hp-beta-CD solution. The data set is classed as ADME. The essentials:
(§2)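 Fasted male Wistar rats, groups of 3–4, given a single oral 20 mg/kg dose in the stated vehicle. Heparinized plasma was collected from an implanted jugular-vein cannula at serial times out to 24 h, kept frozen, and assayed by validated HPLC-fluorescence. Cmax, tmax, AUC(0–∞) and terminal t1/2 were obtained by noncompartmental analysis. Values are means (%RSD).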

In data set [3] the test system is Mus musculus. Briefly: Concentration in forebrain after intravenous injection evaluated after 20 min. at a dose of 10 mg/kg. Type of data set: functional. The essentials:
as §1

The nature of data set [4]: Pharmacokinetic parameter tmax was evaluated in saline solution at a dose of 20 mg/kg orally. The data set is classed as ADME, organism-based. Also noted: dose 20 mg/kg, route oral. Conditions: in vivo, po. A digest of the protocol: as §2
Data set [5] can be described thus: Pharmacokinetic parameter AUC was evaluated in saline solution at a dose of 20 mg/kg orally. The data set is classed as ADME, organism-based. To be noted: in vivo, po. On the set-up: dose 20 mg/kg, route oral. A digest of the protocol: as §2
The nature of data set [6]: Pharmacokinetic parameter tmax was evaluated in Hp-beta-CD solution at a dose of 20 mg/kg orally. To be noted: in vivo, po. The data set is classed as ADME, organism-based. On the set-up: dose 20 mg/kg, route oral. The essentials: as §2
The nature of data set [7]: Maximum plasma concentration was evaluated in saline solution at a dose of 20 mg/kg orally. Type of data set: ADME, organism-based. On the set-up: dose 20 mg/kg, route oral. Conditions: po. The essentials: as §2
Data set [8] in a line: Maximum plasma concentration was evaluated in Hp-beta-CD solution at a dose of 20 mg/kg orally. The data set is classed as ADME, organism-based. On the set-up: dose 20 mg/kg, route oral. Conditions: po. A digest of the protocol:
as §2

A short description of data set [9]: Absolute oral bioavailability was evaluated in Hp-beta-CD solution at a dose of 20 mg/kg orally. The data set is classed as ADME, organism-based. Conditions: eutheria, in vivo. A digest of the protocol:
(§3)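 Fasted male Wistar rats, groups of 3–4, given a single 20 mg/kg dose po or iv in the stated vehicle. Heparinized plasma was drawn from a jugular-vein cannula at serial times out to 24 h and assayed by validated HPLC-fluorescence. Absolute bioavailability is the dose-normalized ratio of AUC after po dosing to AUC after iv dosing.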

Data set [10] in a line: Absolute oral bioavailability was evaluated in saline solution at a dose of 20 mg/kg orally. Type of data set: ADME, organism-based. Conditions: eutheria, in vivo. A digest of the protocol:
as §3

For data set [11], the system named is Mus musculus. Briefly: Concentration in forebrain after intravenous injection evaluated after 10 min. at a dose of 10 mg/kg; Below low level of detection. Type of data set: functional, organism-based. On the set-up: dose 10 mg/kg. The essentials: as §1
Data set [12] is described as follows: Pharmacokinetic parameter tmax was evaluated in 100% PEG solution at a dose of 20 mg/kg orally. Type of data set: ADME, organism-based. On the set-up: dose 20 mg/kg, route oral. To be noted: in vivo, po. The essentials:
as §2

Data set [13] in a line: Maximum plasma concentration was evaluated in 10% of PEG suspension at a dose of 20 mg/kg orally. The data set is classed as ADME, organism-based. On the set-up: dose 20 mg/kg, route oral. Conditions: po. The essentials:
as §2

The nature of data set [14]: Pharmacokinetic parameter Tmax was evaluated in 0.5% methylcellulose suspension. Conditions: in vivo.
A short description of data set [15]: Pharmacokinetic parameter AUC was evaluated in HP-beta-CD solution at a dose of 20 mg/kg orally. The data set is classed as ADME, organism-based. On the set-up: dose 20 mg/kg, route oral. To be noted: in vivo, po. The essentials:
as §2

Data set [16] is described as follows: Maximum plasma concentration was evaluated in HP-beta-CD solution at a dose of 20 mg/kg orally. The data set is classed as ADME, organism-based. On the set-up: dose 20 mg/kg, route oral. Conditions: po. The essentials: as §2
Data set [17] is described as follows: Maximum plasma concentration was evaluated in 0.5% methylcellulose suspension at a dose of 20 mg/kg orally. The data set is classed as ADME, organism-based. Also noted: dose 20 mg/kg, route oral. Conditions: po. The essentials:
as §2

The target in data set [18] is T1, Cholecystokinin receptor type A (Rattus norvegicus, UniProt P30551).
T1 sequence (P30551 whole entry): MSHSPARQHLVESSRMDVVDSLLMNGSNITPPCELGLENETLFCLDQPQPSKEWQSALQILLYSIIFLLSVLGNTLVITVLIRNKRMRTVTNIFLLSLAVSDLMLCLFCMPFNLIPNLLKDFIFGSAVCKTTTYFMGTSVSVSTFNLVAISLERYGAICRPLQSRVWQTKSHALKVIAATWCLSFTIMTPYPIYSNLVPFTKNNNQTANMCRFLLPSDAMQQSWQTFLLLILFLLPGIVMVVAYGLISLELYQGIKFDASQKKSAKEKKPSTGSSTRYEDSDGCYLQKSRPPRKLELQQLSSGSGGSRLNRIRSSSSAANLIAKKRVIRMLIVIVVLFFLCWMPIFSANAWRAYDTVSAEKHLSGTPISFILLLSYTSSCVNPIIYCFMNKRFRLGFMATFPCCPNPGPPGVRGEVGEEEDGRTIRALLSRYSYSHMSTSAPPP
In words: Inhibitory concentration against radioligand [125I]Bolton-Hunter labeled CCK-8 to cholecystokinin type A receptor in the rat pancreas.

The nature of data set [19]: Pharmacokinetic parameter AUC evaluated in 0.5% methylcellulose suspension at a dose of 20 mg/kg orally. Also noted: dose 20 mg/kg, route oral. To be noted: in vivo, po. The data set is classed as ADME, organism-based. A digest of the protocol: as §2
The nature of data set [20]: Pharmacokinetic parameter tmax was evaluated in HP-beta-CD solution at a dose of 20 mg/kg orally. Type of data set: ADME, organism-based. Also noted: dose 20 mg/kg, route oral. To be noted: in vivo, po. The essentials:
as §2

Data set [21] in a line: Absolute oral bioavailability was evaluated in 0.5% methylcellulose suspentionat a dose of 20 mg/kg orally. Type of data set: ADME, organism-based. Conditions: eutheria, in vivo. The essentials: as §3
Data set [22] in a line: Maximum plasma concentration was evaluated in 100% of PEG solution at a dose of 20 mg/kg orally. Type of data set: ADME, organism-based. On the set-up: dose 20 mg/kg, route oral. To be noted: po. A digest of the protocol: as §2
A short description of data set [23]: Pharmacokinetic parameter tmax was evaluated in 10% PEG suspension at a dose of 20 mg/kg orally. The data set is classed as ADME, organism-based. Also noted: dose 20 mg/kg, route oral. To be noted: in vivo, po. A digest of the protocol: as §2
Data set [24] deals with Mus musculus. In words: Concentration in forebrain after 20 min of injection at a concentration of 1 mg/kg, iv in mice. The data set is classed as functional. The essentials: as §1
Data set [25] is described as follows: Pharmacokinetic parameter half-life was evaluated in 10% PEG suspension at a dose of 20 mg/kg orally. The data set is classed as ADME, organism-based. Also noted: dose 20 mg/kg, route oral. To be noted: in vivo, po. The essentials:
as §2

Data set [26] is described as follows: Pharmacokinetic parameter AUC was evaluated in 100% PEG solution at a dose of 20 mg/kg orally. The data set is classed as ADME, organism-based. On the set-up: dose 20 mg/kg, route oral. To be noted: in vivo, po. A digest of the protocol:
as §2

Data set [27] has as its system Mus musculus. Briefly: Concentration in forebrain after 5 min of injection at a concentration of 1 mg/kg, iv in mice. Type of data set: functional. The essentials: as §1
A short description of data set [28]: Oral bioavailability (dosed in HP-beta-CD solution) (dose 20 mg/kg p.o.). To be noted: eutheria, in vivo. Type of data set: ADME, organism-based. A digest of the protocol: as §3
The nature of data set [29]: Pharmacokinetic parameter AUC was evaluated in 10% PEG suspension at a dose of 20 mg/kg orally. The data set is classed as ADME, organism-based. Also noted: dose 20 mg/kg, route oral. To be noted: in vivo, po. A digest of the protocol:
as §2

A short description of data set [30]: Absolute oral bioavailability was evaluated in 10% PEG suspension at a dose of 20 mg/kg orally. Conditions: eutheria, in vivo. Type of data set: ADME, organism-based. The essentials:
as §3

Data set [31] can be described thus: Absolute oral bioavailability was evaluated in 100% PEG solution. Type of data set: ADME, organism-based. Conditions: eutheria, in vivo. The essentials: as §3
Data set [32] has as its system Mus musculus. In words: Concentration in forebrain after 10 min of injection at a concentration of 1 mg/kg, iv in mice. Type of data set: functional. A digest of the protocol: as §1
Data set [33] is described as follows: Pharmacokinetic parameter half-life evaluated in HP-beta-CD solution at a dose of 20 mg/kg orally. On the set-up: dose 20 mg/kg, route oral. To be noted: in vivo, po. Type of data set: ADME, organism-based. The essentials: as §2
A short description of data set [34]: Pharmacokinetic parameter half-life was evaluated in 0.5% methylcellulose suspension at a dose of 20 mg/kg orally. The data set is classed as ADME, organism-based. Also noted: dose 20 mg/kg, route oral. To be noted: in vivo, po. The essentials: as §2
Data set [35] is described as follows: Pharmacokinetic parameter half-life was evaluated in 100% PEG solution at a dose of 20 mg/kg orally. Type of data set: ADME, organism-based. Also noted: dose 20 mg/kg, route oral. Conditions: in vivo, po. The essentials: as §2

Calls of active or inactive are those of the source. No cut-off for these calls is given here.

Turning to `C[C@](Cc1c[nH]c2ccccc12)(NC(=O)OC1[C@H]2C[C@@H]3C[C@@H](C[C@H]1C3)C2)C(=O)NC[C@H](NC(=O)CCC(=O)O)c1ccccc1` (stereo not given in full) [CI-988], the Brain level in the data set with Mus musculus [1] was determined as 10 pmol/forebrain; in the data set with Mus musculus [3], 8 pmol/forebrain. Besides, the AUC (in general, concentration integrated over time) in data set [2] stood at 2.3 ng·h/mL; in data set [5], 134 ng·h/mL. The time to peak (Tmax) – broadly, the time from dosing to the highest level – in [4] came out at 2.3 h; in data set [6] it was 0.25 h. Further, the figures for the Cmax in [7] and in data set [8] were 32 ng/mL and 5 ng/mL, respectively. Further, the bioavailability – broadly, dose-corrected exposure relative to a reference, in per cent – is less than 1% in data set [9] and 3.2% in data set [10]. For the same molecule, in the data set on Mus musculus [11], the Brain level entry is “inactive”.

In the case of `C[C@](Cc1c[nH]c2ccccc12)(NC(=O)OC1C2CC3CC(C2)CC1C3)C(=O)N[C@@H]1CCCC[C@H]1O` (stereo not given in full), the Tmax came to 1 h in [12], 3 h in data set [14], 1.8 h in [20] and 3.5 h in data set [23]. For the same molecule, the Cmax – broadly, the maximum level reached in the sampled fluid or tissue – in [13] amounted to 203 ng/mL; in [16], 756 ng/mL; in data set [17] it was 185 ng/mL; in data set [22], 219 ng/mL. Besides, the exposure (AUC) in [15] was determined as 2130 ng·h/mL; in data set [19], 673 ng·h/mL; in data set [26], 724 ng·h/mL; in data set [29], 953 ng·h/mL. Besides, the IC50 – broadly, the concentration needed to halve the response being measured – in [18] was found to be 2900 nM. Further, the bioavailability was determined as 8.9% in data set [21], 28% in data set [28], 13% in [30] and 9.6% in data set [31]. Besides, the values for the Brain level in the data set on Mus musculus [24], with Mus musculus [27] and in the data set on Mus musculus [32] were 166 pmol/forebrain, 177 pmol/forebrain and 154 pmol/forebrain, respectively. The half-life (commonly the time in which the quantity being followed falls by half) is 1.1 h in data set [25], 0.9 h in data set [33], 1 h in [34] and 1.3 h in data set [35].
